The source made the active and inactive calls. The calls are words filed in the database; no cut-off is given here.
Key:
Chikungunya virus = experiment: Antiviral activity against Chikungunya virus infected in Vero cells assessed as inhibition of virus-induced cytopathic effect after 6 to 7 days by MTS assay; format: functional, cell-based
Vero = experiment: (§1) Cytotoxicity against African green monkey Vero cells after 6 to 7 days by MTS assay; format: cell-based; conditions: chlorocebus sabaeus, vero
Outline: (§2)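 Vero cells (subcultured 1:4, grown 7 days) seeded at 25 000 cells per well with serial compound dilutions in MEM Rega3 with 2% FCS, L-glutamine and bicarbonate. Incubated 6−7 days at 37 °C, 5% CO2. Medium then replaced with 5% MTS in phenol red-free medium for 1.5 h, A498 read. CC50 taken from dose−response curves as % of controls; multiple independent experiments.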

[1] = Inhibition of Dengue virus NS5 polymerase assessed as inhibition of radiolabeled guanosine incorporation into homopolymeric cytosine RNA template by liquid scintillation counting
Outline: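 DENV-2 NS5 polymerase, produced and purified by a prior method, assayed by radiolabeled guanosine incorporation on a homopolymeric cytosine RNA template. IC50 fitted by % enzyme activity = 100/[…], with I the inhibitor concentration; 3′-deoxy-GTP served as reference.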

[2] = as §1; format: cell-based; conditions: chlorocebus sabaeus, Vero cells; outline: as §2

**Q.** For `O=C(OC[C@H]1O[C@@H](Oc2ccc(O)cc2COC(=O)[C@@]2(O)[C@H](O)C=CC(=O)[C@@H]2O)[C@H](O)[C@@H](OC(=O)c2ccccc2)[C@@H]1O)c1ccccc1` [FLACOURTOSIDE E], which Activity (Chikungunya virus) is on record?
**A.** inactive

**Q.** What about the Activity (Vero) of the same compound?
**A.** Non-toxic

**Q.** And the IC50 [1]?
**A.** 13.4 µM

**Q.** Which Activity (Chikungunya virus) does the source give for `O=C(OC[C@H]1O[C@@H](Oc2ccc(O)cc2COC(=O)C2(O)CC(=O)[C@@H](O)[C@@H](O)[C@H]2O)[C@H](OC(=O)c2ccccc2)[C@@H](O)[C@@H]1O)c1ccccc1` (some centres undefined) [FLACOURTOSIDE D] here?
**A.** inactive

**Q.** What about the IC50 [1] of the same compound?
**A.** 35.5 µM

**Q.** Which Activity (Chikungunya virus) does the source give for `O=C(OC[C@H]1O[C@@H](Oc2ccc(O)cc2COC(=O)[C@@]2(O)[C@H](O)C=CC(=O)[C@@H]2OC(=O)c2ccccc2)[C@H](OC(=O)c2ccccc2)[C@@H](O)[C@@H]1O)c1ccccc1` [FLACOURTOSIDE F] here?
**A.** inactive

**Q.** What about the IC50 [1] of the same compound?
**A.** 39.8 µM

**Q.** For `O=C(OC[C@H]1O[C@@H](Oc2ccc(O)cc2CO)[C@H](O)[C@@H](O)[C@@H]1O)c1ccccc1` [POLIOTHYRSOSIDE], which IC50 [1] is on record?
**A.** > 50 µM

**Q.** With `O=Cc1cc(O)ccc1O[C@@H]1O[C@H](COC(=O)c2ccccc2)[C@@H](O)[C@H](O)[C@H]1O` [FLACOURTOSIDE B] as the compound, how does the Activity (Chikungunya virus) read?
**A.** inactive

**Q.** And the IC50 [1]?
**A.** 71.1 µM

**Q.** With `O=C(OC[C@H]1O[C@@H](Oc2ccc(O)cc2COC(=O)c2ccccc2O)[C@H](O)[C@@H](O)[C@@H]1O)c1ccccc1` [ITOSIDE H] as the compound, how does the IC50 [1] read?
**A.** 37.8 µM

**Q.** Which Activity (Vero) does the source give for `O=C(OC[C@H]1O[C@@H](Oc2ccc(O)cc2COC(=O)c2cccc(O)c2O)[C@H](OC(=O)c2ccccc2)[C@@H](O)[C@@H]1O)c1ccccc1` [SCOLOCHINENOSIDE D] here?
**A.** Non-toxic

**Q.** What about the IC50 [1] of the same compound?
**A.** 9.5 µM

**Q.** For `C=C(C)[C@@H]1CC[C@]2(C(=O)O)CC[C@]3(C)[C@H](CC[C@@H]4[C@@]5(C)CC[C@H](OC(=O)/C=C/c6ccc(O)c(O)c6)C(C)(C)[C@@H]5CC[C@]43C)[C@@H]12`, which CC50 [2] is on record?
**A.** 6.9 µM

**Q.** And the IC50 [1]?
**A.** 0.85 µM

**Q.** With `O=C(OC[C@H]1O[C@@H](Oc2ccc(O)cc2COC(=O)[C@@]2(O)[C@H](O)C=CC(=O)[C@@H]2O)[C@H](OC(=O)c2ccccc2)[C@@H](O)[C@@H]1O)c1ccccc1` [XYLOSMIN] as the compound, how does the IC50 [1] read?
**A.** 24.3 µM

**Q.** With `Nc1nc2c(ncn2[C@@H]2O[C@H](COP(=O)(O)OP(=O)(O)OP(=O)(O)O)C[C@H]2O)c(=O)[nH]1` as the compound, how does the IC50 [1] read?
**A.** 0.02 µM

**Q.** With `O=Cc1cc(O)ccc1O[C@@H]1O[C@H](COC(=O)c2ccccc2)[C@@H](O)[C@H](O[C@@H]2O[C@H](COC(=O)c3ccccc3)[C@@H](O)[C@H](O)[C@H]2O)[C@H]1O` [FLACOURTOSIDE C] as the compound, how does the Activity (Chikungunya virus) read?
**A.** inactive

**Q.** What about the IC50 [1] of the same compound?
**A.** 23.8 µM

Source: ChEMBL document CHEMBL2034852, “Flacourtosides A-F, phenolic glycosides isolated from Flacourtia ramontchi” (J Nat Prod, 2012)
